Measured values published in ChEMBL document CHEMBL1122631, “2,3,4,4a,5,9b-Hexahydro-1H-indeno[1,2-b]pyridines: potential antidepressants” (J Med Chem, 1984).
Where “and” joins values, the source holds several entries; their conditions need not be identical. Equal values may be shown once.

Experiments:
[1] = Acute toxicity in mice, after intraperitoneal administration.; format: organism-based; conditions: mouse, in vivo, ip
Method in brief: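 Mice, groups of 10, given compound suspended in 1% methylcellulose ip at 10 mL/kg, then housed with food and water ad libitum. Observed hourly up to 6 h; deaths recorded at 24 and 48 h.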

Rattus norvegicus [2] = organism: Rattus norvegicus; test: Compound was tested for inhibition of uptake of [14C]5-HT (5-HT) into rat whole brain, in vitro.; format: functional
Method in brief: (§1)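 Rat brain synaptosomes (Whittaker method) incubated with labelled monoamine (1 × 10^-7 mol final) at 37 °C with or without drug. [14C]NE and [14C]5-HT uptake in Krebs-Henseleit bicarbonate pH 7.4 with 11 mmol glucose; [3H]DA uptake in phosphate buffer, corpus striatum synaptosomes. Time: 5 min whole brain, 10 min hypothalamus. Nonspecific binding at 0 °C; membrane filtration, scintillation counting; IC50 from 3–4 concentrations, at least triplicate.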

Rattus norvegicus [3] = organism: Rattus norvegicus; test: Compound was tested for inhibition of uptake of [14C]norepinephrine (NE) into rat brain hypothalamus, in vitro.; format: functional; method in brief: as §1
Rattus norvegicus [4] = organism: Rattus norvegicus; test: Compound was tested for inhibition of uptake of [3H]dopamine (DA) into rat corpus striatum, in vitro.; format: functional; method in brief: as §1
[5] = Therapeutic index (TI), ratio of LD50 and ED50 (TBZ) in mice after i.p. administration; conditions: mouse, in vivo, ip
Mus musculus [6] = test: Prevention of tetrabenazine induced ptosis in mice following i.p. administration.; format: functional; conditions: ip
Method in brief: (§2)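 Mice given compound ip in 1% methylcellulose (10 mL/kg), 30 min before tetrabenazine 40 mg/kg base ip; solvent+TBZ control per test. Ptosis scored 30 min after TBZ (+1 min) as 100/50/0% (closed/half/open), not normalized.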

Rattus norvegicus [7] = organism: Rattus norvegicus; test: Compound was tested for inhibition of uptake of [14C]5-HT (5-HT) into rat whole brain, in vitro; Not determined.; format: functional; method in brief: as §1
Rattus norvegicus [8] = organism: Rattus norvegicus; test: Compound was tested for inhibition of uptake of [14C]norepinephrine (NE) into rat brain hypothalamus, in vitro; Not determined.; format: functional; method in brief: as §1
[9] = Partition coefficient (logP); format: physicochemical; conditions: octanol/water
Mus musculus [10] = test: Antidepressant activity was measured by the prevention of tetrabenazine (TBZ) induced ptosis in mice after intraperitoneal administration of the compound.; format: functional; conditions: ip; method in brief: as §2
Rattus norvegicus [11] = test: Ability to inhibit re uptake of [14C]norepinephrine in synaptosomes from rat whole brain, was determined 1 h after peroral administration of 80 mg of compound.; format: functional, organism-based
Method in brief: (§3)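 Ex vivo/in vitro: rats dosed orally or ip, killed 1 h later; whole-brain synaptosomes from a pool of n=3 rats; [14C]NE or [14C]5-HT uptake (Krebs-Henseleit bicarbonate, pH 7.4, 11 mmol glucose; 1 × 10^-7 mol labelled amine, 37 °C, 5 min), filtration, scintillation counting; quadruplicate determinations, mean ± SD as % of control-animal uptake.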

Rattus norvegicus [12] = test: Ability to inhibit re uptake of [14C]-5-HT in synaptosomes from rat whole brain, was determined 1 h after intraperitoneal administration of 80 mg of compound.; format: functional; method in brief: as §3
Rattus norvegicus [13] = test: Ability to inhibit re uptake of [14C]5-HT in synaptosomes from rat whole brain, was determined 1 h after peroral administration of 80 mg of compound.; format: functional, organism-based; method in brief: as §3
Rattus norvegicus [14] = test: Ability to inhibit re uptake of [14C]norepinephrine in synaptosomes from rat whole brain, was determined 1 hr after intraperitoneal administration of 80 mg of compound.; format: functional; method in brief: as §3
Mus musculus [15] = test: Prevention of tetrabenazine (TBZ) induced ptosis in mice after intraperitoneal administration; b denotes 'No activity detected up to a dose of one-fifth of the LD ip in mice; format: functional, organism-based; method in brief: as §2

**Q.** With CCCN1CCC[C@H]2[C@H](c3ccccc3)c3ccccc3[C@H]21 as the compound, how does the LD50 [1] read?
**A.** 24 mg/kg

**Q.** And the IC50 (Rattus norvegicus [2])?
**A.** > 100000 nM

**Q.** What about the IC50 (Rattus norvegicus [3]) of the same compound?
**A.** 410 nM

**Q.** What about the IC50 (Rattus norvegicus [4]) of the same compound?
**A.** 110 nM

**Q.** And the selectivity ratio [5]?
**A.** 30

**Q.** What about the ED50 (Mus musculus [6]) of the same compound?
**A.** 0.8 mg/kg

**Q.** What does the source list for COc1ccc2c(c1)[C@@H](c1ccc(C(C)C)cc1)[C@@H]1CCCN[C@H]21?
**A.** IC50 (Rattus norvegicus [7]): No compound available; IC50 (Rattus norvegicus [8]): No compound available

**Q.** Which results are given for Cc1ccc([C@@H]2c3cc(O)ccc3[C@H]3NCCC[C@@H]23)cc1N?
**A.** logP [9]: 2.33; ED50 (Mus musculus [10]): 3 mg/kg; LD50 [1]: 210 mg/kg; IC50 (Rattus norvegicus [2]): 430 nM; IC50 (Rattus norvegicus [3]): 40 nM; IC50 (Rattus norvegicus [4]): 100 nM; Uptake (Rattus norvegicus [11]): > 90% and 83.5% and 88.1%; Uptake (Rattus norvegicus [12]): > 90%; Uptake (Rattus norvegicus [13]): > 90%; Uptake (Rattus norvegicus [14]): 80% and > 90% and 87.7%; selectivity ratio [5]: 70

**Q.** For CCCCOc1ccc([C@H]2c3ccccc3[C@H]3NCCC[C@@H]23)cc1, which IC50 (Rattus norvegicus [7]) is on record?
**A.** No compound available

**Q.** What about the IC50 (Rattus norvegicus [8]) of the same compound?
**A.** No compound available

**Q.** For Cc1ccc([C@H]2c3cc(O)ccc3[C@H]3NCCC[C@@H]23)cc1N, which ED50 (Mus musculus [10]) is on record?
**A.** 10 mg/kg

**Q.** And the LD50 [1]?
**A.** 67 mg/kg

**Q.** Which LD50 [1] does the source give for CN1CCC[C@H]2[C@H](c3ccccc3)c3ccccc3[C@H]21 here?
**A.** 74 mg/kg

**Q.** What about the IC50 (Rattus norvegicus [2]) of the same compound?
**A.** ~100000 nM

**Q.** And the IC50 (Rattus norvegicus [3])?
**A.** 12 nM

**Q.** And the IC50 (Rattus norvegicus [4])?
**A.** 100 nM

**Q.** What about the selectivity ratio [5] of the same compound?
**A.** 185

**Q.** And the ED50 (Mus musculus [6])?
**A.** 0.4 mg/kg

**Q.** What does the source list for COc1cc2c(cc1OC)[C@H]1NCCC[C@H]1[C@@H]2c1cccnc1?
**A.** IC50 (Rattus norvegicus [7]): No compound available; IC50 (Rattus norvegicus [8]): No compound available

**Q.** What does the source list for COc1ccc([C@H]2c3ccccc3[C@@H]3[C@H]2CCCN3C)cc1?
**A.** IC50 (Rattus norvegicus [7]): No compound available; IC50 (Rattus norvegicus [8]): No compound available

**Q.** For CCCCOc1ccc([C@@H]2c3ccccc3[C@H]3NCCC[C@@H]23)cc1, which ED50 (Mus musculus [10]) is on record?
**A.** 1 mg/kg

**Q.** And the LD50 [1]?
**A.** 46 mg/kg

**Q.** What about the selectivity ratio [5] of the same compound?
**A.** 46

**Q.** With COc1ccc2c(c1)[C@H](c1ccc(C(C)C)cc1)[C@@H]1CCCN[C@H]21 as the compound, how does the ED50 (Mus musculus [15]) read?
**A.** No activity detected up to a dose of 1/5 LD50 ip in mice

**Q.** What about the LD50 [1] of the same compound?
**A.** 37 mg/kg

**Q.** What does the source list for Nc1ccc([C@H]2c3ccccc3[C@H]3NCCC[C@@H]23)cc1?
**A.** LD50 [1]: 20 mg/kg; IC50 (Rattus norvegicus [2]): 20000 nM; IC50 (Rattus norvegicus [3]): 180 nM; IC50 (Rattus norvegicus [4]): 330 nM; ED50 (Mus musculus [6]): 3 mg/kg

**Q.** For COc1cc2c(cc1OC)[C@@H]1[C@@H](CCCN1C)[C@@H]2c1ccccc1, which IC50 (Rattus norvegicus [7]) is on record?
**A.** No compound available

**Q.** What about the IC50 (Rattus norvegicus [8]) of the same compound?
**A.** No compound available

**Q.** Which results are given for c1ccc([C@@H]2c3ccccc3[C@H]3NCCC[C@@H]23)cc1?
**A.** LD50 [1]: 27 mg/kg; IC50 (Rattus norvegicus [2]): ~100000 nM; IC50 (Rattus norvegicus [3]): 18 nM; IC50 (Rattus norvegicus [4]): 20 nM; selectivity ratio [5]: 39; ED50 (Mus musculus [6]): 0.7 mg/kg

**Q.** Which results are given for COc1cc2c(cc1OC)[C@H]1NCCC[C@H]1[C@@H]2c1ccccc1?
**A.** IC50 (Rattus norvegicus [7]): No compound available; IC50 (Rattus norvegicus [8]): No compound available

**Q.** What does the source list for COc1cc2c(cc1OC)[C@H]1NCCC[C@H]1[C@@H]2c1ccc(N)cc1?
**A.** IC50 (Rattus norvegicus [7]): No compound available; IC50 (Rattus norvegicus [8]): No compound available

**Q.** Which LD50 [1] does the source give for CN1CCC[C@H]2[C@H](c3ccc(N)cc3)c3ccccc3[C@H]21 here?
**A.** 50 mg/kg

**Q.** And the IC50 (Rattus norvegicus [2])?
**A.** ~100000 nM

**Q.** What about the IC50 (Rattus norvegicus [3]) of the same compound?
**A.** 110 nM

**Q.** What about the IC50 (Rattus norvegicus [4]) of the same compound?
**A.** 240 nM

**Q.** What about the selectivity ratio [5] of the same compound?
**A.** 500

**Q.** And the ED50 (Mus musculus [6])?
**A.** 0.1 mg/kg

**Q.** For Cc1ccc([C@@H]2c3ccccc3[C@@H]3[C@H]2CCCN3C)cc1, which logP [9] is on record?
**A.** 3.83

**Q.** And the LD50 [1]?
**A.** 232 mg/kg

**Q.** And the IC50 (Rattus norvegicus [2])?
**A.** > 100000 nM

**Q.** And the IC50 (Rattus norvegicus [3])?
**A.** 65 nM

**Q.** And the IC50 (Rattus norvegicus [4])?
**A.** 90 nM

**Q.** What about the Uptake (Rattus norvegicus [11]) of the same compound?
**A.** > 90% (2×) and 76.3%

**Q.** What about the Uptake (Rattus norvegicus [12]) of the same compound?
**A.** > 90%

**Q.** And the Uptake (Rattus norvegicus [13])?
**A.** > 90% (2×) and 88.1%

**Q.** And the selectivity ratio [5]?
**A.** 77

**Q.** And the ED50 (Mus musculus [6])?
**A.** 3 mg/kg
